Assay results published in PubChem BioAssay.
Calls of active or inactive are those of the source.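 How the source made its calls, unless noted: active means Her2 level under about 52% in both replicate screens, with viability over 70% of control (limit read from the data); inconclusive means Her2 under the limit in one screen only, or viability under 70%; inactive means Her2 level above the set limit.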

What was measured:
[1] = reducers of endogenous Her2 protein level, primary screen, SKBR3 breast tumor cells, AlphaScreen, ATP viability (AID 461); conditions: 18-24 h, measured here: SKBR3 viability, ATP luminescence, at 10 µM;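 on Her2 level: lower value means less Her2 protein in the cells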;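 on viability: percent of carrier control wells set as 100% viability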
[2] = molecular target: Receptor tyrosine-protein kinase erbB-2 (Homo sapiens) (UniProt P04626); experiment: as above; conditions: 18-24 h, at 10 µM, stronger effect = lower value
[3] = SK-BR-3 cell growth inhibitors, pilot screen, 24 h, human (AID 572;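 active means viability at or below 10% of carrier control in both of two separate runs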;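 further: compound exposure lasted between 18 and 24 h rather than exactly 24 h; 100% = carrier-treated control wells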); conditions: SK-BR-3 viability, CellTiter-Glo luminescence, at 10 µM, stronger effect = lower value
[4] = HUVEC growth inhibition – cell-based, human, primary screen (AID 575;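 active means viability at or below 30% in both replicate assays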;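 further: 100% = median of untreated cell wells with 0.1% DMSO on each plate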); conditions: HUVEC proliferation, CellTiter-Glo luminescence, 72 h; at 10 µM; stronger effect = lower value
Outline: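 System: primary human umbilical vein endothelial cells; Quantity: 1250 endothelial cells in each well; Buffer or medium: supplemented EBM, 2% fetal bovine serum; Doses: one dose, 10 µM final, 0.1% DMSO; Incubation: 72 h compound incubation; Technique: ATP-based CellTiter-Glo luminescent read; Evaluation: percent of median DMSO-control luminescence; Controls: vehicle and MePR control wells.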

[5] = growth inhibitors of H69AR lung tumor, primary screen, human, duplicate replicates (AID 580;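 active means viability at or under a set limit in both replicates, limit being median viability minus 3 SD, cut at about 48% in these data, passing the limit was not always enough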;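 further: 100% = mean luminescence of untreated wells and 0% = no signal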); conditions: H69AR lung tumor cells viability, ATP luminescence, 72 h; at 10 µM; stronger effect = lower value
[6] = reversal of MRP1-mediated doxorubicin resistance, pilot screen, H69AR cells, doxorubicin co-treatment (AID 601;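 active means viability loss from added drug above about 55%, and viability with drug at most 40%, in both replicates, limit read from the data, passing the limit was not always enough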); conditions: CellTiter-Glo, 72 h, at 10 µM; for differential viability (reversal): stronger effect = higher value
[7] = 384-well plate pilot, post-Golgi transport modulator project, inhibition of yeast transport mutant growth (AID 636; in the data active means inhibition above about 31%); conditions: absorbance 615 nm, about 18 h, stronger effect = higher value
[8] = growth suppression of yeast trafficking mutant, preliminary HTS, modulators of trafficking downstream of Golgi apparatus project, 1536-format plate, OD 615 nm (AID 637; in the data active means inhibition above about 30%); conditions: yeast transport mutant growth, absorbance 615 nm, 18 h; stronger effect = higher value
[9] = H69AR cells + 2 uM doxorubicin, measured here: viability with 2 uM doxorubicin, stronger effect = lower value
[10] = H69AR cells, compound alone cytotoxicity

Sequence of Receptor tyrosine-protein kinase erbB-2 (Homo sapiens) (P04626 whole entry, looked up): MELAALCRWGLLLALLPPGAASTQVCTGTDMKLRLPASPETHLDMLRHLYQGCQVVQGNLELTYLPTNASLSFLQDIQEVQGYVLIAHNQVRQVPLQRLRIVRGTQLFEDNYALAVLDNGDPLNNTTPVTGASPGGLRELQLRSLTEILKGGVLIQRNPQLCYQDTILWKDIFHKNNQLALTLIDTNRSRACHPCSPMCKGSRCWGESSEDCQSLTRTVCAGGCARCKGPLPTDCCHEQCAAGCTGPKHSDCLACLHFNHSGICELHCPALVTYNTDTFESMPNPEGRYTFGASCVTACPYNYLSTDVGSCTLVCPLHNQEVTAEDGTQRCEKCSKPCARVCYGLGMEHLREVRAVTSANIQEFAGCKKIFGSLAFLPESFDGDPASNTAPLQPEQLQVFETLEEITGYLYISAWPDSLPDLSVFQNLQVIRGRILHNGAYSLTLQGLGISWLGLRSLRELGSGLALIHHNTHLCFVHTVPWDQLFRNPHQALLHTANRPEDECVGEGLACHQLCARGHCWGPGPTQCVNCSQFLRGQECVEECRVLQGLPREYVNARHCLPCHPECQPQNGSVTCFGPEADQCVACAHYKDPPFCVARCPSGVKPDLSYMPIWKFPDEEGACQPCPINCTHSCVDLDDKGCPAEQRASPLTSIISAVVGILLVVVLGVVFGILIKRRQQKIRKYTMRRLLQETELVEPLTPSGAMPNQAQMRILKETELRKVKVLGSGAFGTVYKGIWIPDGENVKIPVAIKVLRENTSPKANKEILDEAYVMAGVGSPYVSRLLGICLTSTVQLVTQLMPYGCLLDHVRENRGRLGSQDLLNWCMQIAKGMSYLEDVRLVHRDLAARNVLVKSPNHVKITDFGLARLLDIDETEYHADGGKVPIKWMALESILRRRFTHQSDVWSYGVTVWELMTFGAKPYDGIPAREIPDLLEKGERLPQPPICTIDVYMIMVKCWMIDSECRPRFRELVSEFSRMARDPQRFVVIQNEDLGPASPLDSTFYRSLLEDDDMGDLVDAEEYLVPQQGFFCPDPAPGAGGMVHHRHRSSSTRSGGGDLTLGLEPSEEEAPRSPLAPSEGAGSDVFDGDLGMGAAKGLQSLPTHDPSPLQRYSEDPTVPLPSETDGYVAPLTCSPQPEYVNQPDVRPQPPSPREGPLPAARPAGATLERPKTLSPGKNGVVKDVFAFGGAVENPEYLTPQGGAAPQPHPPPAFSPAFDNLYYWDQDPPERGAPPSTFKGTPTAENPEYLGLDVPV

For `Cc1ccc2c(c1)sc1ncc(NC(=O)c3ccccc3)c(=O)n12`, the viability [1] was 88.5%, the Her2 level [2] was 87% (inactive) and the viability [3] was 88.5% (inactive). The viability [4] was 114% (inactive), the viability [5] was 91.7% (inactive) and the differential viability (reversal) ([6]; H69AR cells + 2 uM doxorubicin) was 3.43% (inactive). The viability [6, 9] was 88.3%, the viability [6, 10] was 91.7% and the inhibition [7] was -0.67% (inactive). The inhibition [8] was 0.66% (inactive).

For `CCCC(=O)Nc1ccc(NC(=O)c2ccccc2OC)cn1`, the viability [1] was 94.5%, the Her2 level [2] was 101% (inactive) and the viability [3] was 94.5% (inactive). For the same compound, the viability [4] was 100% (inactive), the viability [5] was 92.9% (inactive) and the differential viability (reversal) ([6]; H69AR cells + 2 uM doxorubicin) was 5.96% (inactive). For the same compound, the viability [6, 9] was 86.9%, the viability [6, 10] was 92.9% and the inhibition [7] was -1.17% (inactive). For the same compound, the inhibition [8] was -4.43% (inactive).

For `Cc1cc(N2CCN(C)CC2)nc(N2CCOCC2)n1`, the viability [1] was 105%, the Her2 level [2] was 89.5% (inactive) and the viability [3] was 105% (inactive). The viability [4] was 97.7% (inactive), the viability [5] was 92.2% (inactive) and the differential viability (reversal) ([6]; H69AR cells + 2 uM doxorubicin) was 4.88% (inactive). The viability [6, 9] was 87.4%, the viability [6, 10] was 92.2% and the inhibition [7] was -3.82% (inactive). The inhibition [8] was -8.17% (inactive).

In the case of `CC(C)N(O)C(=O)NC(C)(C)C`, the viability [1] is reported as 110%, the Her2 level [2] is reported as 99% (inactive) and the viability [3] is reported as 110% (inactive). For the same compound, the viability [4] was 97.8% (inactive), the viability [5] was 93.8% (inactive) and the differential viability (reversal) ([6]; H69AR cells + 2 uM doxorubicin) was -5.12% (inactive). For the same compound, the viability [6, 9] was 98.9%, the viability [6, 10] was 93.8% and the inhibition [7] was -2.8% (inactive). The inhibition [8] was 5% (inactive).

For `COc1ccc(CN(C(=O)c2ccccc2OC)C2CCS(=O)(=O)C2)cc1` (stereo not given), the viability [1] was 95%, the Her2 level [2] was 90.5% (inactive) and the viability [3] was 95% (inactive). For the same compound, the viability [4] was 115% (inactive), the viability [5] was 96.8% (inactive) and the differential viability (reversal) ([6]; H69AR cells + 2 uM doxorubicin) was 7.03% (inactive). The viability [6, 9] was 89.8%, the viability [6, 10] was 96.8% and the inhibition [7] was -0.53% (inactive). The inhibition [8] was 9.34% (inactive).

With `CCOC(=O)C1CCN(Cc2ccc(C(=O)OC)cc2)CC1` the viability [1] was 93.5%, the Her2 level [2] was 106% (inactive) and the viability [3] was 93.5% (inactive). The viability [4] was 87% (inactive), the viability [5] was 87.4% (inactive) and the differential viability (reversal) ([6]; H69AR cells + 2 uM doxorubicin) was 4.25% (inactive). The viability [6, 9] was 83.2%, the viability [6, 10] was 87.4% and the inhibition [7] was -4.08% (inactive). For the same compound, the inhibition [8] was -1.8% (inactive).

In the case of `O=C(CN(c1ccccc1)S(=O)(=O)c1ccccc1)N1CCN(Cc2ccc3c(c2)OCO3)CC1`, the viability [1] is reported as 104%, the Her2 level [2] is reported as 73% (inactive) and the viability [3] is reported as 104% (inactive). The viability [4] was 92.7% (inactive), the viability [5] was 96.9% (inactive) and the differential viability (reversal) ([6]; H69AR cells + 2 uM doxorubicin) was 5.03% (inactive). The viability [6, 9] was 91.8%, the viability [6, 10] was 96.9% and the inhibition [7] was -6% (inactive). The inhibition [8] was 0.32% (inactive).

In the case of `COc1ccccc1C(O)P(=O)(OC(C)C)c1ccc(N(C)C)cc1` (stereo not given), the viability [1] is reported as 101%, the Her2 level [2] is reported as 120% (inactive) and the viability [3] is reported as 101% (inactive). The viability [4] was 104% (inactive), the viability [5] was 98.1% (inactive) and the differential viability (reversal) ([6]; H69AR cells + 2 uM doxorubicin) was 11.6% (inactive). For the same compound, the viability [6, 9] was 86.5%, the viability [6, 10] was 98.1% and the inhibition [7] was -6.53% (inactive). The inhibition [8] was -5% (inactive).

For `COc1cc(NC(=O)c2ccc(COCC(F)(F)F)o2)cc(OC)c1OC`, the viability [1] was 95%, the Her2 level [2] was 84% (inactive) and the viability [3] was 95% (inactive). The viability [4] was 92.8% (inactive), the viability [5] was 99.6% (inactive) and the differential viability (reversal) ([6]; H69AR cells + 2 uM doxorubicin) was 20.1% (inactive). For the same compound, the viability [6, 9] was 79.5%, the viability [6, 10] was 99.6% and the inhibition [7] was -1.45% (inactive). The inhibition [8] was 2.58% (inactive).

With `COc1ccc(-c2cn3cc(C)ccc3n2)cc1OC` the viability [1] was 108%, the Her2 level [2] was 88% (inactive) and the viability [3] was 108% (inactive). The viability [4] was 91.5% (inactive), the viability [5] was 63.7% (inactive) and the differential viability (reversal) ([6]; H69AR cells + 2 uM doxorubicin) was 0.63% (inactive). For the same compound, the viability [6, 9] was 63.1%, the viability [6, 10] was 63.7% and the inhibition [7] was -5.26% (inactive). For the same compound, the inhibition [8] was -1.64% (inactive).

With `Cn1c(SCc2ccccc2)nnc1C1CCCNC1` (stereo not given) the viability [1] was 112%, the Her2 level [2] was 106% (inactive) and the viability [3] was 112% (inactive). The viability [4] was 103% (inactive), the viability [5] was 90.8% (inactive) and the differential viability (reversal) ([6]; H69AR cells + 2 uM doxorubicin) was -4.07% (inactive). The viability [6, 9] was 94.8%, the viability [6, 10] was 90.8% and the inhibition [7] was 0% (inactive). For the same compound, the inhibition [8] was 0.17% (inactive).

With `C(#Cc1ccccc1)Cn1nnc2ccccc21` the viability [1] was 80.5%, the Her2 level [2] was 86.5% (inactive) and the viability [3] was 80.5% (inactive). For the same compound, the viability [4] was 99% (inactive), the viability [5] was 83.1% (inactive) and the differential viability (reversal) ([6]; H69AR cells + 2 uM doxorubicin) was 7.46% (inactive). The viability [6, 9] was 75.6%, the viability [6, 10] was 83.1% and the inhibition [7] was 0.9% (inactive). The inhibition [8] was 4.33% (inactive).

With `CCSc1nnc(-c2ccc(OC)cc2)o1` the viability [1] was 100%, the Her2 level [2] was 93.5% (inactive) and the viability [3] was 100% (inactive). The viability [4] was 92.7% (inactive), the viability [5] was 81.2% (inactive) and the differential viability (reversal) ([6]; H69AR cells + 2 uM doxorubicin) was -10.4% (inactive). For the same compound, the viability [6, 9] was 91.6%, the viability [6, 10] was 81.2% and the inhibition [7] was -0.51% (inactive). The inhibition [8] was -11% (inactive).

With `CC(=O)NCc1ccc(C(=O)CSc2nnc(-c3ccncc3)n2Cc2ccccc2)o1` the viability [1] was 99.5%, the Her2 level [2] was 92.5% (inactive) and the viability [3] was 99.5% (inactive). For the same compound, the viability [4] was 97% (inactive), the viability [5] was 97.1% (inactive) and the differential viability (reversal) ([6]; H69AR cells + 2 uM doxorubicin) was 9.33% (inactive). The viability [6, 9] was 87.8%, the viability [6, 10] was 97.1% and the inhibition [7] was -5% (inactive). The inhibition [8] was 10.3% (inactive).

In the case of `COc1ccc(N2CCN(C(=O)CSc3ccccc3N)CC2)cc1`, the viability [1] is reported as 85.5%, the Her2 level [2] is reported as 88% (inactive) and the viability [3] is reported as 85.5% (inactive). The viability [4] was 88.2% (inactive), the viability [5] was 94.9% (inactive) and the differential viability (reversal) ([6]; H69AR cells + 2 uM doxorubicin) was -2.63% (inactive). The viability [6, 9] was 97.5%, the viability [6, 10] was 94.9% and the inhibition [7] was 0% (inactive). The inhibition [8] was -0.55% (inactive).

For `CN1C(=O)C(O)(CC(=O)c2ccc3c(c2)OCO3)c2ccccc21` (stereo not given), the viability [1] was 99.5%, the Her2 level [2] was 90.5% (inactive) and the viability [3] was 99.5% (inactive). The viability [4] was 84.7% (inactive), the viability [5] was 82.5% (inactive) and the differential viability (reversal) ([6]; H69AR cells + 2 uM doxorubicin) was 9.22% (inactive). The viability [6, 9] was 73.3%, the viability [6, 10] was 82.5% and the inhibition [7] was 0.52% (inactive). The inhibition [8] was -0.83% (inactive).
